Hits are enriched below; roughly 1.8% of the tested compounds scored in any of these assays.
SUMO1 PPI mod: modulators of SUMO1 protein-protein interactions, primary screen, biochemical, uHTS; AID 602429, 2012; SUMO1 binding to a labelled peptide, TR-FRET, 1 h; inhibition, % at 20 µM; actives 0.33% (n = 360,000); Small ubiquitin-related modifier 1 (Homo sapiens), P63165; in the data active = inhibition above about 37%
Target sequence (P63165 whole entry, looked up): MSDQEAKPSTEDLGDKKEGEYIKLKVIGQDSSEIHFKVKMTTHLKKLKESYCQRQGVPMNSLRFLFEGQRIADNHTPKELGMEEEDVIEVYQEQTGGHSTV
LMPTP inh: LMPTP phosphatase inhibitors, primary screen, biochemical, fluorescence intensity, uHTS; Low molecular weight phosphotyrosine protein phosphatase (Homo sapiens), P24666; recombinant LMPTP-A, OMFP fluorogenic substrate; actives 0.22% (n = 360,000); inhibition, % at 20 µM;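 active = compounds that cut the enzyme signal by at least half of the control window in the single-dose screen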
Target sequence (P24666 whole entry, looked up): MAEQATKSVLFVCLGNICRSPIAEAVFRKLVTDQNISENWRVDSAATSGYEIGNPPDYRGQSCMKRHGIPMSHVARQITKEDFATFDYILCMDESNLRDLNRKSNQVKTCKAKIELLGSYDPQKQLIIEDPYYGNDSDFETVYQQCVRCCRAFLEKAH
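Test system: LMPTP-A, protein tyrosine phosphatase of low molecular weight; Input: 0.625 nM enzyme; Incubation: 50 min dark incubation at room temperature; Signal: endpoint fluorescence intensity from OMFP dephosphorylation; Read-out basis: % inhibition versus control wells.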
DNMT1 inh: human DNMT1 methyltransferase inhibitors, primary screen, biochemical, molecular beacon, fluorescence, HinP1I cleavage, uHTS; DNA (cytosine-5)-methyltransferase 1 (Homo sapiens), P26358; inhibition (reported as % activation of signal), % at 10 µM; actives 0.83% (n = 360,000); AID 588458, 2011; in the data active = inhibition above about 50%
HKDC1 inh: HKDC1 hexokinase inhibitors, primary screen, biochemical, fluorescence, uHTS. inhibition, % at 20 µM. AID 493160, 2011. recombinant HKDC1, G6PDH/diaphorase resazurin coupled fluorescence. actives 0.16% (n = 340,000);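 active = inhibition above about 35% when tested at 20 µM, limit read from the data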
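test system = in-house recombinant HK5 (HKDC1) enzyme | amount = HKDC1 at 5 µg/mL | control set = DMSO-enzyme wells negative, buffer-substituted wells positive | compound = one dose of 20 µM, 1% DMSO | schedule = reaction time 90 min, room temperature, protected from light | technique = resorufin fluorescence at 613 nm | reagent = glucose with 1 mM ATP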
STEP block: STEP phosphatase inhibitors, primary screen, biochemical, fluorescence intensity, uHTS. recombinant STEP, OMFP fluorogenic substrate. actives 0.25% (n = 360,000). Tyrosine-protein phosphatase non-receptor type 5 (Homo sapiens), P54829. inhibition, % at 20 µM. AID 588621, 2011;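 active = inhibition at 20 µM, scaled per plate between control wells, above about 37%, limit read from the data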
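material = STEP tyrosine phosphatase | reagent = fluorogenic phosphatase substrate OMFP at 25 µM final | doses = single compound dose of 20 µM, 1% DMSO final | schedule = 20 min reaction, room temperature, in the dark | measured by = fluorescence, 480/540 nm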
Scp1 inh: Scp-1 phosphatase inhibitors, primary screen, biochemical, colorimetric, uHTS; Recombinant Scp1, phosphopeptide, malachite green phosphate absorbance; inhibition, % at 20 µM; actives 0.88% (n = 340,000);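 active = inhibition above about 50% at 20 µM, limit read from the data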
Target sequence (Q9GZU7 76-261 limits assumed): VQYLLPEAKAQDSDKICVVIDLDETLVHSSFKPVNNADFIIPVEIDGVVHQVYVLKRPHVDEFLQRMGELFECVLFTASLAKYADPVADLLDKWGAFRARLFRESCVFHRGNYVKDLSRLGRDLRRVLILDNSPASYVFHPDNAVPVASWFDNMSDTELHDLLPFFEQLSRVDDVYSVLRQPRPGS
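Times: enzyme reaction 45 min at room temperature, colour 5 min, stabilisation 30 min. Material: SCP-1 catalytic fragment, aa 76-261. Medium: Acidic Tris acetate buffer with magnesium and detergent. Signal: colorimetric free-phosphate detection, absorbance 630 nm. Read-out basis: % inhibition of SCP-1 phosphate liberation. Reagent: Phosphorylated 17-residue peptide substrate.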
Scp-1 conf: Scp-1 phosphatase inhibitors, retest, confirmation, biochemical, colorimetric, single concentration; shares compounds with Scp1 inh; recombinant SCP-1 catalytic domain, phosphate release, malachite green absorbance; inhibition, % at 20 µM; actives 61% (n = 2,500); AID 540281, 2011
MG interference: colorimetric readout interference by compounds, confirmation, artefact control for Scp-1 inhibitor project, biochemical, single concentration; shares compounds with Scp1 inh; Colorimetric interference counterscreen, malachite green absorbance 630 nm; apparent inhibition (interference), % at 20 µM; 2,500 tested, under 10 active;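 also: compounds added after enzyme reaction finished so only phosphate colour detection is probed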
Scp-1 Tm shift: Scp-1 binding by thermal shift, confirmation, orthogonal assay for Scp-1 inhibitor project, biophysical, differential scanning fluorimetry. shares compounds with Scp1 inh. Recombinant SCP1, Sypro Orange thermal shift Tm. thermal shift relative to vanadate control, % at 40 µM. actives 25% (n = 1,500). AID 540329, 2011;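 active = substances whose mean melting-temperature shift, as a percentage of the reference inhibitor's shift, reaches about 5.3%, limit read from the data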
Hits are given with their value; i = inactive; nt = no result shown.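 The calls were made as follows, unless noted: active = inhibition of at least 30% at 20 µM; inactive = the rest.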

SMILES | SUMO1 PPI mod | LMPTP inh | DNMT1 inh | HKDC1 inh | STEP block | Scp1 inh | Scp-1 conf | MG interference | others
CN(C)S(=O)(=O)c1cccc(C(=O)OCC(=O)c2ccc3c(c2)NC(=O)CO3)c1 | i | i | i | i | i | i | nt | nt
O=C(Nc1ccc(Cl)c(Cl)c1)Nn1cnnc1 | i | i | i | i | i | i | nt | nt
COc1ccc(OC)c(NC(=O)COC(=O)CCCN=C2NS(=O)(=O)c3ccccc32)c1 | i | i | i | i | i | i | nt | nt
N/C(=N/OC(=O)c1cccc([N+](=O)[O-])c1)c1cccc([N+](=O)[O-])c1 | i | i | i | i | i | 95 | 75 | i | Scp-1 Tm shift=6.6
CCOC(=O)c1ccc(N2C(=O)c3n[nH]c(C)c3C2c2cccnc2)cc1 (centres undefined) | i | i | i | i | i | i | nt | nt
COc1ccc(/C=C2\C(=O)NCC(=O)N2C)cc1 | i | i | i | i | i | 89.3 | i | i
CCn1c(SCC(=O)N/N=C/C(C)=C\c2ccco2)nnc1-c1ccccc1 | i | i | i | i | i | 76.3 | 60.4 | i | Scp-1 Tm shift=i
Cc1cc(SCCC(=O)O)nc2c(C)cccc12 | i | i | i | i | i | i | nt | nt
CCN(CC)CCNc1ccc(CO)c2oc3cc(Cl)ccc3c(=O)c12 | i | i | i | nt | i | nt | nt | nt
O=C(N/N=C/c1ccc2ccccc2c1)c1ccc(COc2ccc3c(c2)CCC3)o1 | i | i | i | i | i | 102 | 71 | i | Scp-1 Tm shift=i
O=C(Nc1cccc(NC(=O)C2CCCO2)c1)C1CCCO1 (centres undefined) | i | i | i | i | i | 56.1 | i | i
CCCCc1ccc(S(=O)(=O)Nc2cc(C)on2)cc1 | i | i | i | i | i | 69.5 | i | i
CSc1ccc(S(=O)(=O)NCC(=O)OC2CCOC2=O)cc1[N+](=O)[O-] (centres undefined) | i | i | i | i | i | i | nt | nt
O=C(/C=C/c1ccco1)Nc1cc(Cl)ccc1C(=O)O | i | i | i | i | i | i | nt | nt
CCn1c(SCC(=O)N/N=C/C=C/c2ccco2)nnc1-c1ccccc1 | i | i | i | i | i | i | nt | nt
Cc1cc(C)n2c(SC/C(O)=C(\C#N)c3nc4ccccc4[nH]3)nnc2n1 | i | i | i | i | i | 76 | 63 | i | Scp-1 Tm shift=11
O=C(N/N=C/c1cc2c(cc1Br)OCO2)c1cc2ccccc2o1 | i | i | i | i | i | 58 | i | i
Cc1noc(C)c1NC(=O)N(C)C[C@H]1Oc2c(NC(=O)c3ccncc3)cccc2C(=O)N([C@H](C)CO)C[C@@H]1C | i | i | i | i | i | 61 | i | i
N/C(=N\OC(=O)c1ccccc1)c1ccn[nH]1 | i | i | i | i | i | i | nt | nt
Brc1ccc(CSc2ncn[nH]2)cc1 | i | i | i | i | i | 51 | i | i
CCNC(=O)C1(C)CCCN(C(=O)c2cc(-c3ccccc3)cs2)C1 (centres undefined) | i | i | i | nt | i | nt | nt | nt
CNc1ccc(Br)cc(C(=O)/C=C/c2ccc(OC)cc2)c1=O | i | i | i | i | i | i | nt | nt
Cc1c(C(=O)O)sc2nc(/C=C/c3cccc(F)c3)[nH]c(=O)c12 | i | i | i | i | i | 81.0 | i | i
COc1nc(=O)n(C2CCCO2)cc1C (centres undefined) | i | i | i | i | i | 85 | i | i
CC[N+](CC)(CC)CCOc1ccc(/C=C/c2ccccc2)cc1 | i | i | i | i | i | 74 | 50 | i | Scp-1 Tm shift=i
SMILES | SUMO1 PPI mod | LMPTP inh | DNMT1 inh | HKDC1 inh | STEP block | Scp1 inh | Scp-1 conf | MG interference | others
O=C(Cn1c(=O)cnc2ccccc21)Nc1cc(Cl)ccc1N1CCOCC1 | i | i | i | i | i | 53 | 48 | i | Scp-1 Tm shift=i
OC(c1cccc(Cl)c1)c1nc(-c2ccoc2)cs1 (centres undefined) | i | i | i | nt | i | nt | nt | nt
Cc1cc([N+](=O)[O-])nn1CC(=O)N/N=C/c1ccccc1Br | i | i | i | i | i | i | nt | nt
CCC1SC2=NC(C)=C(C(=O)OCCOC)C(/C=C/c3ccccc3OC)N2C1=O (centres undefined) | i | i | i | i | i | 58 | i | i
CCOC(=O)c1cnc2nc(NCc3ccc(OCc4ccccc4)cc3)[nH]n2c1=O | i | i | i | i | i | 71 | 91 | i | Scp-1 Tm shift=i
C[C@H](CO)N1C[C@H](C)[C@@H](CN(C)Cc2ccc(Cl)c(Cl)c2)Oc2c(NC(=O)c3ccncc3)cccc2C1=O | i | i | i | i | i | 54 | i | i
CCCNC(=O)c1cc(C2CCCN(C(=O)C3CCCCC3)C2)on1 (centres undefined) | i | i | i | nt | i | nt | nt | nt
COc1cc(NS(=O)(=O)c2ccc(NS(=O)(=O)c3ccc(NC(C)=O)cc3)cc2)nc(OC)n1 | i | i | i | i | i | i | nt | nt
COc1ccc2[nH]cc(CCNC(=O)Cc3ccc(Cl)cc3)c2c1 | i | i | i | i | i | i | nt | nt
O=C(CCN1C(=O)C2CCCCC2C1=O)Nc1nc2ccc(F)cc2s1 (centres undefined) | i | i | i | i | i | i | i | i
O=C(c1ccc(Cl)c(Cl)c1)N1CCC(=O)N([C@H](COCc2cccc(C(F)(F)F)c2)Cc2ccccc2)CC1 | i | i | nt | nt | nt | nt | nt | nt
CCc1ccc(NC(=O)c2cnc3scc(C)n3c2=O)cc1 | i | i | i | i | i | i | nt | nt
C[C@H](CO)N1C[C@H](C)[C@@H](CN(C)S(=O)(=O)c2ccc(C#N)cc2)OCc2cn(nn2)CCCC1=O | i | i | i | nt | i | nt | nt | nt
Cc1cccc(CNC(=O)c2sc(=O)n(Cc3ccc(S(C)(=O)=O)cc3)c2C)c1 | i | i | i | nt | i | nt | nt | nt
COc1ccc(C(c2nnnn2C2CCCCC2)N2CCN(C/C=C/c3ccccc3)CC2)cc1 (centres undefined) | i | i | i | nt | i | nt | nt | nt
Cc1ccc(CNc2ncnc3ccc(-c4ccoc4C)cc23)o1 | i | i | i | nt | i | nt | nt | nt

Source: PubChem BioAssay (Sanford-Burnham Center for Chemical Genomics)
